Measurements collected from several papers.
Compare with care: the assays were run in different laboratories.

For `COc1cccc2c1C(=O)c1c(O)c3c(c(O)c1C2=O)C[C@@](O)(C(=O)CO)C[C@@H]3O[C@H]1C[C@H](N)[C@H](O)[C@H](C)O1`, the IC50 was 0.34 µM (NCI-H1975; cell growth or viability, MTT; 72 h).
With `CN(Cc1ccc(C(C)(C)C)cc1)Cc1cccc2ccccc12` the inhibition zone was no less than 55 mm (Trichophyton rubrum; microbial growth, disc diffusion; ATCC28188; 0.064 µg/mL, 6 days).
With `O=C(c1ccc(Oc2ccc3c(c2)OCO3)c([N+](=O)[O-])c1)C(Cl)Cl` the inhibition was 97.3% (NCI-H1975; cell growth or viability, MTT; 2.5 µM).
For `C=CC(=O)NC1CCN(c2ncc3ncnc(Nc4ccc(Oc5ccc6c(c5)ncn6C)c(C)c4)c3n2)CC1`, the EC50 was 7.04 µM (HCC1428; cell growth or viability).
`O=C(CO/N=c1\cc2n(-c3ccc(Cl)cc3)c3ccccc3nc-2cc1Nc1ccc(Cl)cc1)NCc1ccc2c(c1)CCO2` has an MIC of 1.88 µM (Mycobacterium avium; microbial growth; ATCC700898).
For `N#Cc1ccc(Oc2ccc(C(=O)C(Cl)Cl)cc2[N+](=O)[O-])cc1`, the inhibition was 96.8% (NCI-H1975; cell growth or viability, MTT; 2.5 µM).
The MIC of `Nc1nc(N)c(OCCCOc2ccccc2CCC(=O)O)c(C2CCNCC2)n1` is reported as 6.2 µg/mL (Mycobacterium avium; microbial growth, resazurin).
`CC(=O)c1ccc(Oc2ccc(C(=O)C(Cl)Cl)cc2[N+](=O)[O-])cc1` gave an inhibition of 85.2% (NCI-H1975; cell growth or viability, MTT; 2.5 µM).
`C[C@H](NC(=O)CO/N=c1\cc2n(-c3ccc(Cl)cc3)c3ccccc3nc-2cc1Nc1ccc(Cl)cc1)C(=O)OC(C)(C)C` has an MIC of greater than 30 µM (Mycobacterium avium; microbial growth; clinical isolate).
The inhibition zone of `CN(Cc1ccc(C2(C(F)(F)F)CC2)cc1)Cc1cccc2ccccc12` is reported as no less than 55 mm (Trichophyton rubrum; microbial growth, disc diffusion; ATCC28188; 0.256 µg/mL, 6 days).
`O/N=c1\cc2n(-c3ccc(Cl)cc3)c3ccccc3nc-2cc1Nc1ccc(Cl)cc1` has an MIC of 1.88 µM (Mycobacterium avium; microbial growth; ATCC700898).
The MIC of `NCC[C@H](O)C(=O)N[C@@H]1C[C@H](N)[C@@H](O[C@H]2O[C@H](CN)[C@@H](O)[C@H](O)[C@H]2O)[C@H](O)[C@H]1O[C@H]1O[C@H](CO)[C@@H](O)[C@H](N)[C@H]1O` is reported as 1.7 µg/mL (Mycobacterium avium; microbial growth, resazurin).
The MIC of `CO/N=c1\cc2n(-c3ccc(Cl)cc3)c3ccccc3nc-2cc1Nc1ccc(Cl)cc1` is reported as 0.47 µM (Mycobacterium avium; microbial growth; ATCC700898).
`CC(=O)Nc1ccc(Oc2ccc(C(=O)C(Cl)Cl)cc2[N+](=O)[O-])cc1Cl` gave an inhibition of 96.5% (NCI-H1975; cell growth or viability, MTT; 2.5 µM).
The MIC of `CCOC(=O)CNC(=O)CO/N=c1\cc2n(-c3ccc(Cl)cc3)c3ccccc3nc-2cc1Nc1ccc(Cl)cc1` is reported as greater than 30 µM (Mycobacterium avium; microbial growth; clinical isolate).
`Nc1nc(N)c(OCCCOc2ccccc2CCC(=O)O)c(-c2ccccc2C(F)(F)F)n1` has an MIC of 3.6 µg/mL (Mycobacterium avium; microbial growth, resazurin).
The inhibition of `O=C(c1ccc(Oc2ccc(Br)cc2)c([N+](=O)[O-])c1)C(Cl)Cl` is reported as 60.3% (NCI-H1975; cell growth or viability, MTT; 2.5 µM).
`O=C(CO/N=c1\cc2n(-c3ccc(Cl)cc3)c3ccccc3nc-2cc1Nc1ccc(Cl)cc1)NCc1ccc(C(F)(F)F)cc1` has an MIC of greater than 30 µM (Mycobacterium avium; microbial growth; clinical isolate).
